Experimental findings from ChEMBL document CHEMBL5143722, “Antimicrobial Peptides against Multidrug-Resistant Pseudomonas aeruginosa Biofilm from Cystic Fibrosis Patients” (J Med Chem, 2022) are described below.

Molecules are shown by their SMILES. The source made the active and inactive calls. No cut-off for these calls is given here.

Assay [1] deals with Pseudomonas aeruginosa. The experiment in a line: Antibiofilm activity against Pseudomonas aeruginosa clinical isolate 59 assessed as inhibition of biofilm formation at MIC incubated for 24 hrs by crystal violet staining based microtiter plate method. It counts as functional. In a few lines: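 In BM2, bacteria at 1 × 10^6 CFU/mL were incubated with 2-fold serial peptide dilutions for 24 h at 37 °C without agitation. Unattached cells were washed off, and the remaining biofilm was stained with 0.1% crystal violet and read at OD590. Blanks had no bacteria. Biomass is given as % of untreated biofilm; at least three biological repeats.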

The test system of assay [2] is Pseudomonas aeruginosa. The experiment in a line: Induction of biofilm degradation of Pseudomonas aeruginosa clinical isolate 72 at sub MIC concentration incubated for 1 hr by crystal violet staining analysis. It counts as functional. In a few lines: (§1)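 Bacteria at 1 × 10^6 CFU/mL in BM2 grown static at 37 °C for 24 h to form biofilm. Wells rinsed of unattached cells, then exposed for 1 h to serial peptide dilutions (1.56–50 μM). Washed, stained with 0.1% crystal violet, A590 read. Biomass given as % of untreated biofilm; no-bacteria wells as blanks. At least three biological repeats.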

The test system of assay [3] is Pseudomonas aeruginosa. The experiment in a line: Induction of biofilm degradation of Pseudomonas aeruginosa clinical isolate 238 at sub MIC concentration incubated for 1 hr by crystal violet staining analysis. Format: functional. In a few lines: as §1
Assay [4] concerns Pseudomonas aeruginosa. The assay is described as follows: Induction of biofilm degradation of Pseudomonas aeruginosa clinical isolate PAO1 at sub MIC concentration incubated for 1 hr by crystal violet staining analysis. It counts as functional. In a few lines: as §1
Assay [5] concerns Pseudomonas aeruginosa. The assay is described as follows: Antibiofilm activity against Pseudomonas aeruginosa clinical isolate 25 assessed as inhibition of biofilm formation at 1.56 uM incubated for 24 hrs by crystal violet staining based microtiter plate method. Format: functional, organism-based. An outline of the steps:
(§2)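 Washed overnight cultures in BM2 medium at 1 × 10^6 CFU/mL with 2-fold serial peptide dilutions in a U-bottom 96-well plate. Incubated 24 h at 37 °C without agitation. Unattached cells washed off, then 0.1% crystal violet stain read at 590 nm. No-bacteria blanks. Biomass expressed as % of untreated biofilm. At least three biological repeats.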

Assay [6] has as its system Pseudomonas aeruginosa. The assay is described as follows: Antibiofilm activity against Pseudomonas aeruginosa clinical isolate 251 assessed as inhibition of biofilm formation at 1.56 uM incubated for 24 hrs by crystal violet staining based microtiter plate method. Format: functional, organism-based. In a few lines:
as §2

The subject of assay [7] is Pseudomonas aeruginosa. The assay is described as follows: Antibiofilm activity against Pseudomonas aeruginosa clinical isolate 995 assessed as inhibition of biofilm formation at 1.56 uM incubated for 24 hrs by crystal violet staining based microtiter plate method. It counts as functional, organism-based. In a few lines: as §2
Assay [8] concerns Pseudomonas aeruginosa. The experiment in a line: Induction of biofilm degradation of Pseudomonas aeruginosa clinical isolate 59 at 1.56 uM incubated for 1 hr by crystal violet staining analysis. Format: functional. An outline of the steps: as §1
Assay [9] has as its system Pseudomonas aeruginosa. The experiment in a line: Antibiofilm activity against Pseudomonas aeruginosa clinical isolate 24 in artificial sputum medium at 100 uM incubated for 24 hrs by resazurin staining based microtiter plate method. Format: functional, organism-based. An outline of the steps: (§3)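 Washed overnight culture set to OD ~0.05 in BM2, diluted 1:100 into artificial sputum medium (pH 6.9) in 24-well plates. Grown 3 days aerobically at 37 °C with agitation. Peptides (12.5–100 μM) added for 24 h with agitation. Biofilm disrupted by cellulase for 1 h at 37 °C. Resazurin 0.02% for 1–2 h, fluorescence ex 530/em 590 nm; viability as % of untreated wells.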

For assay [10], the system named is Pseudomonas aeruginosa. The experiment in a line: Antibiofilm activity against Pseudomonas aeruginosa clinical isolate 82 in artificial sputum medium at 50 uM incubated for 24 hrs by resazurin staining based microtiter plate method. Format: functional, organism-based. In a few lines: as §3
A general note: Alamar Blue is a resazurin reagent that responds to reducing activity.

In assay [11] the test system is Pseudomonas aeruginosa. The experiment in a line: Induction of biofilm degradation of Pseudomonas aeruginosa clinical isolate 24 derived from cystic fibrosis patient sputum at 1.56 to 50 uM by crystal violet based staining analysis. It counts as functional. The following applies: dose 1.56-50 µM. In a few lines: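 Biofilm grown from 1 × 10^6 CFU/mL in pooled CF patient sputum diluted 10-fold with BM2, static, 37 °C, 24 h. Unattached cells rinsed off, then serial peptide dilutions (1.56–50 μM) applied for 1 h. Washed and stained with 0.1% crystal violet, read at 590 nm. Reported as % of untreated biomass, with no-bacteria blanks.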

`CC[C@H](C)[C@H](NC(=O)[C@H](CCCCN)NC(=O)[C@H](CCC(=O)O)NC(=O)[C@H](CCCCN)NC(=O)[C@H](CO)NC(=O)[C@H](CCCCN)NC(=O)[C@H](CCCNC(=N)N)NC(=O)[C@H](Cc1ccccc1)NC(=O)[C@H](Cc1ccccc1)NC(=O)[C@H](CC(=O)O)NC(=O)CNC(=O)[C@H](CC(C)C)NC(=O)[C@@H](N)CC(C)C)C(=O)NCC(=O)N[C@@H](CCCCN)C(=O)N[C@@H](CCC(=O)O)C(=O)N[C@@H](Cc1ccccc1)C(=O)N[C@@H](CCCCN)C(=O)N[C@@H](CCCNC(=N)N)C(=O)N[C@H](C(=O)N[C@H](C(=O)N[C@@H](CCC(N)=O)C(=O)N[C@@H](CCCNC(=N)N)C(=O)N[C@H](C(=O)N[C@@H](CCCCN)C(=O)N[C@@H](CC(=O)O)C(=O)N[C@@H](Cc1ccccc1)C(=O)N[C@@H](CC(C)C)C(=O)N[C@@H](CCCNC(=N)N)C(=O)N[C@@H](CC(N)=O)C(=O)N[C@@H](CC(C)C)C(=O)N[C@H](C(=O)N1CCC[C@H]1C(=O)N[C@@H](CCCNC(=N)N)C(=O)N[C@H](C(=O)N[C@@H](CCC(=O)O)C(=O)N[C@@H](CO)C(N)=O)[C@@H](C)O)C(C)C)[C@@H](C)CC)C(C)C)[C@@H](C)CC`: the “inhibition (INH)” value in assay [1] is recorded as 30%.

`CC(C)C[C@H](NC(=O)[C@H](CC(C)C)NC(=O)[C@H](CC(C)C)NC(=O)[C@H](CC(C)C)NC(=O)[C@H](CC(C)C)NC(=O)[C@H](CC(C)C)NC(=O)[C@H](CC(C)C)NC(=O)[C@H](CC(C)C)NC(=O)[C@H](CC(C)C)NC(=O)[C@H](CCCCN)NC(=O)[C@H](CCCCN)NC(=O)[C@@H](N)CCCCN)C(=O)N[C@@H](CCCCN)C(=O)N[C@@H](CCCCN)C(=O)N[C@@H](CCCCN)C(N)=O`: the outcome in assay [2], in assay [3] and in assay [4] was Active.

In the case of `CC(C)C[C@H](NC(=O)[C@H](CC(C)C)NC(=O)[C@H](CCCCN)NC(=O)[C@H](CC(C)C)NC(=O)[C@H](CC(C)C)NC(=O)[C@H](CCCCN)NC(=O)[C@H](CCCCN)NC(=O)[C@H](CC(C)C)NC(=O)[C@H](CC(C)C)NC(=O)[C@H](CCCCN)NC(=O)[C@H](CCCCN)NC(=O)[C@H](CC(C)C)NC(=O)[C@H](CC(C)C)NC(=O)[C@H](CCCCN)NC(=O)[C@@H](N)CC(C)C)C(N)=O`, the inhibition entry in assay [5], in assay [6] and in [7] was “Active” throughout. Further, the outcome in assay [8], in assay [9], in assay [10] and in [11] was Active.
